Reference: ChEMBL document CHEMBL1145253, “Synthesis and evaluation of 3D templates based on a taxane skeleton to circumvent P-glycoprotein-associated multidrug resistance of cancer” (Bioorg Med Chem Lett, 2005)

Legend:
KB 3-1 = experiment: Inhibitory concentration against human KB-3-1 cells; assay type: functional, cell-based
Summary of the method: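 Cytotoxicity IC50 in two human KB lines: KB-G2, a multidrug-resistant line overexpressing P-glycoprotein (Val-185) and resistant to paclitaxel and vinblastine, and its parental drug-sensitive KB-3-1 line as the control. Both lines came from an outside academic lab.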

KB-G2 = experiment: Inhibitory concentration against KB-G2 cells; details: Homo sapiens
[1] = biological target: ATP-dependent translocase ABCB1 (Homo sapiens, UniProt P08183); experiment: Michaelis-Menten constant for human P-glycoprotein expressed in Sf9 cells
Sequence of ATP-dependent translocase ABCB1 (P08183 whole entry): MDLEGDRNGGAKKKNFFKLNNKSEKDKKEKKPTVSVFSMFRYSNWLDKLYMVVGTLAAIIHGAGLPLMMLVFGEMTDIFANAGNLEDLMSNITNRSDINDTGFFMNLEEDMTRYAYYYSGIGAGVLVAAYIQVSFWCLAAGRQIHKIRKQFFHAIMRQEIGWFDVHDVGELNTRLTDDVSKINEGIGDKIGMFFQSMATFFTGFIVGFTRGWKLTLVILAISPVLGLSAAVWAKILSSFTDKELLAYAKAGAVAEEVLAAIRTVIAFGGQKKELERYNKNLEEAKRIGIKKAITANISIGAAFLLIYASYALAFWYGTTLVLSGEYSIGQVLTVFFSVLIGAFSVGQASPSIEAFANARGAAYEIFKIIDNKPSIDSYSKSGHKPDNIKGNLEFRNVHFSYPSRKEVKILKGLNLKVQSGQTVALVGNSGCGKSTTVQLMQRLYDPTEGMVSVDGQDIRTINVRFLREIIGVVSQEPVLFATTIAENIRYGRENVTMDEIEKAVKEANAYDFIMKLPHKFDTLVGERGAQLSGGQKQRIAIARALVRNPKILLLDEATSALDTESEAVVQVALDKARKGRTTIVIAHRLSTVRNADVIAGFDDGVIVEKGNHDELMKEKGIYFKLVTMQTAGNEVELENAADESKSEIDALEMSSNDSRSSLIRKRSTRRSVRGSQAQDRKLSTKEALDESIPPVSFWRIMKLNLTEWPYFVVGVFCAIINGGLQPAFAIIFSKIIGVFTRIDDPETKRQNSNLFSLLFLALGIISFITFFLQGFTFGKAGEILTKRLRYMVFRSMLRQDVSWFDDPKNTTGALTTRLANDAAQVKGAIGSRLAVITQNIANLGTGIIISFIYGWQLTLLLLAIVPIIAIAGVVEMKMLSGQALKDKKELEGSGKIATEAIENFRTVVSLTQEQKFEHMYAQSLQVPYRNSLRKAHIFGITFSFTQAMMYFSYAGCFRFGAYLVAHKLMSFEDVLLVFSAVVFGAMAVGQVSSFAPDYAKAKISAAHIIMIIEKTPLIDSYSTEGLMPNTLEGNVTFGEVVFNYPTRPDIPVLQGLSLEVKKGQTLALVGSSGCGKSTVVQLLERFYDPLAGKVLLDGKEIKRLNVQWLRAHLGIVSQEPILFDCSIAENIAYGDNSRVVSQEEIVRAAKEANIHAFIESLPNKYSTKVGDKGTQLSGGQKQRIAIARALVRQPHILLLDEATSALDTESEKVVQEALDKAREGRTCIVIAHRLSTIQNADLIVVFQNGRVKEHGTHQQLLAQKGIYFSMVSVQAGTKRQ

With `COCOc1ccc2c(c1)[C@@H]1OC(=O)O[C@]13CCC(C)=C(CC2=O)C3(C)C` as the compound, how does the IC50 (KB 3-1) read?
The IC50 was > 50 µM.

What about the IC50 (KB-G2) of the same compound?
The IC50 was > 50 µM.

Which results are given for `COCOc1cccc2c1[C@@H]1OC(=O)O[C@]13CCC(C)=C(CO2)C3(C)C`?
IC50 (KB 3-1): > 50 µM; IC50 (KB-G2): > 50 µM

With `C=C1C2(C)CC[C@]3(OC(=O)O[C@H]3c3c(OCOC)cccc3C2=O)C1(C)C` as the compound, how does the IC50 (KB 3-1) read?
Its IC50 is > 50 µM.

And the IC50 (KB-G2)?
The IC50 was > 50 µM.

`COCOc1ccc2c(c1)[C@@H]1OC(=O)O[C@]13CCC(C)=C(COC2)C3(C)C` was tested. Which IC50 (KB 3-1) did it give?
Its IC50 is > 50 µM.

And the IC50 (KB-G2)?
The IC50 was > 50 µM.

Which IC50 (KB 3-1) does the source give for `CC1=C2COCc3ccccc3[C@@H]3OC(=O)O[C@@]3(CC1)C2(C)C` here?
Its IC50 is > 50 µM.

What about the IC50 (KB-G2) of the same compound?
The IC50 was > 50 µM.

With `CC(=O)O[C@H]1C(=O)[C@@]2(C)[C@H]([C@H](OC(=O)c3ccccc3)[C@]3(O)C[C@H](OC(=O)[C@H](O)[C@@H](NC(=O)c4ccccc4)c4ccccc4)C(C)=C1C3(C)C)[C@]1(OC(C)=O)CO[C@@H]1C[C@@H]2O` [PACLITAXEL] as the compound, how does the Km [1] read?
The Km was 0.7 µM.

And the IC50 (KB 3-1)?
Its IC50 is 0.0021 µM.

What about the IC50 (KB-G2) of the same compound?
Its IC50 is 0.6 µM.

`CC1=C2CC(=O)c3ccccc3[C@@H]3OC(=O)O[C@@]3(CC1)C2(C)C` was tested. Which IC50 (KB 3-1) did it give?
The IC50 was > 50 µM.

What about the IC50 (KB-G2) of the same compound?
The IC50 was > 50 µM.

Which IC50 (KB 3-1) does the source give for `COCOc1ccc2c(c1)[C@@H]1OC(=O)O[C@]13CCC(C)=C(CO2)C3(C)C` here?
The IC50 was > 50 µM.

What about the IC50 (KB-G2) of the same compound?
The IC50 was > 50 µM.

Which results are given for `CC1=C2COc3ccccc3[C@@H]3OC(=O)O[C@@]3(CC1)C2(C)C`?
IC50 (KB 3-1): > 50 µM; IC50 (KB-G2): > 50 µM

For `COc1ccc(CCN(C)CCCC(C#N)(c2ccc(OC)c(OC)c2)C(C)C)cc1OC` (stereo not given), which Km [1] is on record?
Its Km is 2 µM.
